Test [1] concerns the target T1, Estrogen receptor (Homo sapiens) (UniProt P03372).
T1 sequence (whole entry): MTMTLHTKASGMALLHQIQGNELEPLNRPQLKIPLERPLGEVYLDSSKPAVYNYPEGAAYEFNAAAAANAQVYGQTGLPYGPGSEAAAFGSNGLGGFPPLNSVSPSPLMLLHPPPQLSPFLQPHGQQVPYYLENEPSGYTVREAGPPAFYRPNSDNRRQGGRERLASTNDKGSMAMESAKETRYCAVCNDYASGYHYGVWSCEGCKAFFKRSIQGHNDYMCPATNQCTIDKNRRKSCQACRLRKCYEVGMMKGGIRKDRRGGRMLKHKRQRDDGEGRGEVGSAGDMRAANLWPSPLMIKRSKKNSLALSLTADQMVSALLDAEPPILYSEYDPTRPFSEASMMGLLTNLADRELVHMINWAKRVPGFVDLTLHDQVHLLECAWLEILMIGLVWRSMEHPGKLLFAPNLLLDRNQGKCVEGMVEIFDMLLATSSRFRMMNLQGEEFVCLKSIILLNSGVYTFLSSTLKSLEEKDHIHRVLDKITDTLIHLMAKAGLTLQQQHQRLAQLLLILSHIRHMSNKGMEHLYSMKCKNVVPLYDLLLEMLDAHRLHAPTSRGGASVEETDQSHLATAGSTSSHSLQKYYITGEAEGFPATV
Briefly: Displacement of [3H]E2 from human recombinant ERalpha after 1 hr by scintillation counting analysis relative to E2. The method in brief:
(§1)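 Competitive binding assay against ERα and ERβ, with E2 as internal reference.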
(Displacement assays read how much labelled ligand stays bound in the presence of the test substance.)

Test [2] addresses Estrogen receptor beta (Homo sapiens) (UniProt Q92731). Briefly: Displacement of [3H]E2 from human recombinant ERbeta after 1 hr by scintillation counting analysis relative to E2. The method in brief: as §1
Test [3] has as its target T2, 17-beta-hydroxysteroid dehydrogenase type 2 (Homo sapiens, UniProt P37059).
T2 sequence (P37059 whole entry): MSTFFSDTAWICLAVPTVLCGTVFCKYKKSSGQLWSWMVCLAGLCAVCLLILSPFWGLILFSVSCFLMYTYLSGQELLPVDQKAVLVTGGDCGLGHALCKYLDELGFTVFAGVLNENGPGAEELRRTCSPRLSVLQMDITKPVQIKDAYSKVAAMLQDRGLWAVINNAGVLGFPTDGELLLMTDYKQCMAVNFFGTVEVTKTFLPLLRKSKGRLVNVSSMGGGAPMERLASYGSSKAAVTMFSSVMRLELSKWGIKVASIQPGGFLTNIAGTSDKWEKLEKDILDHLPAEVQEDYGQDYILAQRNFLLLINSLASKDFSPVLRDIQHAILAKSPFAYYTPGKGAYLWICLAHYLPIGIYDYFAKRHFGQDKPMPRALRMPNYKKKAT
Briefly: Inhibition of 17beta-HSD2 in human MDA-MB-231 cells using [3H]E2 as substrate after 6 hrs by HPLC analysis. It counts as cell-based.

In test [4] the target is T3, 11-beta-hydroxysteroid dehydrogenase type 2 (Homo sapiens) (UniProt P80365).
T3 sequence (whole entry): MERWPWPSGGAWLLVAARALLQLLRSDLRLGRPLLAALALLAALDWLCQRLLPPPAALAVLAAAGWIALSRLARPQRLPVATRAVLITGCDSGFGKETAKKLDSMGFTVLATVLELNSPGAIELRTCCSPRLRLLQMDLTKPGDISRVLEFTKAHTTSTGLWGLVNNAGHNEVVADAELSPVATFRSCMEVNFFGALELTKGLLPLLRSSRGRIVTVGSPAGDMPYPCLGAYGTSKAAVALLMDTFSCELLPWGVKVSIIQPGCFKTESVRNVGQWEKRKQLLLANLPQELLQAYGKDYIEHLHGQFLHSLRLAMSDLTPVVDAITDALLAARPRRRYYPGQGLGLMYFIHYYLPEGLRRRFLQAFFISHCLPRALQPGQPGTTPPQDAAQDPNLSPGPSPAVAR
Briefly: Inhibition of human recombinant 11beta-HSD2 expressed in HEK293 cell using [1,2,6,7-3H]cortisol as substrate at 2 uM after 10 mins by scintillation counting analysis. It counts as cell-based. The method in brief:
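Recombinant human 11β-HSD1 or 11β-HSD2 stably transfected in HEK-293 cells, following a previously described procedure.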

For test [5], the target named is T4, Aldo-keto reductase family 1 member C3 (Homo sapiens) (UniProt P42330).
T4 sequence (whole entry): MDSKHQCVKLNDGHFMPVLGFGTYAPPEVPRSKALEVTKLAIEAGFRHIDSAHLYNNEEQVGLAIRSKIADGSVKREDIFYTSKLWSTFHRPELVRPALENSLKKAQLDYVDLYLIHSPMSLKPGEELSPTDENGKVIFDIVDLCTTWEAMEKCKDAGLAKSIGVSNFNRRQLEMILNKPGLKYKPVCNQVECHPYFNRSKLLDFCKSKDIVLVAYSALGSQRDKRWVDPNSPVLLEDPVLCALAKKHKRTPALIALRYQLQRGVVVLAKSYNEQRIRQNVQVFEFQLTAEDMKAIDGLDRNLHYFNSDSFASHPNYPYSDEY
The experiment in a line: Inhibition of human recombinant 17beta-HSD5 expressed in Escherichia coli using [1,2,6,7-3H]A-dione as substrate at 1 uM by scintillation counting analysis.

For test [6], the target named is 11-beta-hydroxysteroid dehydrogenase 1 (Homo sapiens, UniProt P28845). Briefly: Inhibition of human recombinant 11beta-HSD1 expressed in HEK293 cell using [1,2-3H]Cortisone as substrate after 10 mins by scintillation counting analysis. The format is cell-based.
Sequence of 11-beta-hydroxysteroid dehydrogenase 1 (P28845 whole entry): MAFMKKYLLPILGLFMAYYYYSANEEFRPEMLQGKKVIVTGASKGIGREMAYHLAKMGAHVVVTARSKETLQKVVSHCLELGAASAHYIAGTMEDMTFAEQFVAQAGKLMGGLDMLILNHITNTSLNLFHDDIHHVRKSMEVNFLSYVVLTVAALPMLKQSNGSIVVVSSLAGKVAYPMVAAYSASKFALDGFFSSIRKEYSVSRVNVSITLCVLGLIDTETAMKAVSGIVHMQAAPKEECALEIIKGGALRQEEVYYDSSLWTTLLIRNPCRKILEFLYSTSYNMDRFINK
Test [7] is filed under the species Homo sapiens. The experiment in a line: Selectivity ratio of IC50 for 17beta-HSD1 in human placental microsomal fraction to IC50 for 17beta-HSD2 in human placental microsomal fraction. The format is microsomes. The following applies: Microsome.

Molecules are shown by their SMILES.

From ChEMBL document CHEMBL2321834 (J Med Chem, 2013) come the findings set out here.

Sequence of Estrogen receptor beta (Homo sapiens) (Q92731 whole entry): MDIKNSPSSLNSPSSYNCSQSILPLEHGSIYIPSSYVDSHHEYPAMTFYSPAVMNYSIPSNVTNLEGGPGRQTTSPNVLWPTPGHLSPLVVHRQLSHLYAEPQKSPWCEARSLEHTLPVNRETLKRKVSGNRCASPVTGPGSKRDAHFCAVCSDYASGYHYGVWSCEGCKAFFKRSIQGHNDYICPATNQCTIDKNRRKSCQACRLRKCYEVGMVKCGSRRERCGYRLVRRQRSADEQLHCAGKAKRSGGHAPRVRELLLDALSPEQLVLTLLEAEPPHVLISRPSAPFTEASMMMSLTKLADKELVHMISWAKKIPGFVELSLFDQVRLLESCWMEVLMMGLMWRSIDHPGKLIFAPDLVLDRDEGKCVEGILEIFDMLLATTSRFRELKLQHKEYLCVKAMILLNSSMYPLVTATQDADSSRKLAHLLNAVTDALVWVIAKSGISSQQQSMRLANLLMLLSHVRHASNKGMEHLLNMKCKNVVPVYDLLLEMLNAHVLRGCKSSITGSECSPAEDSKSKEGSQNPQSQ

For `COc1cccc(N(C)C(=O)c2ccc(-c3cccc(OC)c3F)s2)c1`, the RBA in test [1] and in test [2] was under 0.1% throughout. The IC50 in test [3] is 105 nM. For the same molecule, the values for the inhibition in test [4] and in test [5] were 8% and 26%, respectively.
As to `COc1cccc(-c2ccc(C(=O)N(C)Cc3cccc(O)c3)s2)c1F`, the IC50 in test [6] is 1000 nM. In addition, the inhibition in test [4] is 10%; in test [5], 33%. In addition, the Ratio IC50 in test [7] was 73.

What is called IC50 is the concentration that gives 50% inhibition. By inhibition is commonly meant the relative decrease from the control value, in per cent.
